Results taken from ChEMBL document CHEMBL3862036, “Biphenyl Pyridazinone Derivatives as Inhaled PDE4 Inhibitors: Structural Biology and Structure-Activity Relationships” (J Med Chem, 2016).

Assays:
[1] = target: Adenosine receptor A2a (Homo sapiens, UniProt P29274); assay: Antagonist activity at adenosine A2a receptor (unknown origin)
[2] = Pro-inflammatory activity in Sprague-Dawley rat assessed as induction of neutrophilia at 1000 ug/kg, it administered as dry powder with lactose carrier through Penn-Century insufflator; details: in vivo, inhaled_or_intranasal, 1 mg/kg
[3] = Inhibition of PDE4 in PBMC (unknown origin) assessed as reduction in LPS-induced TNFalpha production incubated for 24 hrs by ELISA; details: Homo sapiens
[4] = Inhibition of PDE4 in human whole blood assessed as reduction in LPS-induced TNFalpha production incubated for 24 hrs by ELISA; assay type: tissue-based
Outline: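 Human whole blood was preincubated with LPS (final 1 μg/mL) for 10 min at 37 °C with rocking. 200 μL was added to wells holding increasing inhibitor concentrations in 100% DMSO. Plates were incubated 24 h at 37 °C under agitation, then placed on ice, diluted with PBS and centrifuged at 800g, 4 °C, for 15 min before TNF-α measurement.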

[5] = test system: Rattus norvegicus; assay: Anti-inflammatory activity in Sprague-Dawley rat assessed as inhibition of LPS-induced neutrophilia at 100 ug/kg, it administered as suspension with Penn-Century micro-sprayer aerosolizer dosed 1 hrs before LPS challenge and measured 5 hrs post dose; assay type: functional; details: inhaled or nasal
Outline: (§1)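 Suspensions in PBS/0.2% Tween 80 were homogenized, with lower doses made by 1:10 dilutions. 0.2 mL was given intratracheally by MicroSprayer to isoflurane-anesthetized fasted male Sprague-Dawley rats (230–280 g). At 1 or 18 h, rats received nebulized LPS (30 mL of a 1:100 PBS dilution of 100 mg/10 mL stock) over 40 min. Four hours later, BAL neutrophils were counted by flow cytometry.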

[6] = target: T1, Adenosine receptor A1 (Homo sapiens, UniProt P30542); assay: Antagonist activity at adenosine A1 receptor (unknown origin)
T1 sequence (P30542 whole entry): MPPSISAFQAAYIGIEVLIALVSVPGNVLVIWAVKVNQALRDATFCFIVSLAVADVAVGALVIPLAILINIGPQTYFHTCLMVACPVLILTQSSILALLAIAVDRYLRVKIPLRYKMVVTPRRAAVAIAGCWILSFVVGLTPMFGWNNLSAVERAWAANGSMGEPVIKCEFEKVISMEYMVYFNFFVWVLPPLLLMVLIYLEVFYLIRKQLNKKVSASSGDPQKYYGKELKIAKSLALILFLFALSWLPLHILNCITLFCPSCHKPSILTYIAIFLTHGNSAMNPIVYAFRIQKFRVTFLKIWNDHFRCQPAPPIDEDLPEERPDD

[7] = Basicity constant, pKB of the compound; assay type: physicochemical
[8] = target: T2, Adenosine receptor A2b (Homo sapiens, UniProt P29275); assay: Antagonist activity at adenosine A2b receptor (unknown origin)
T2 sequence (P29275 whole entry): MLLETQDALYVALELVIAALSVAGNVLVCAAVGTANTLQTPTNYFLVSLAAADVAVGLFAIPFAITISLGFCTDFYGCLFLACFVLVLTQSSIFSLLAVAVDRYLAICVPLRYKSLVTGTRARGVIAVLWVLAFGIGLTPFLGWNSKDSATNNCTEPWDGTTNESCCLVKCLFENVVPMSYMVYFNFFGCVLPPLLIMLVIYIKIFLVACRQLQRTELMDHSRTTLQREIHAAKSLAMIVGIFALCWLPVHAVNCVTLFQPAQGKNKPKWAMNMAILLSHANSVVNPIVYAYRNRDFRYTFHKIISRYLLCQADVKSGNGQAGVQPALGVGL

[9] = test system: Rattus norvegicus; assay: Anti-inflammatory activity in Sprague-Dawley rat assessed as inhibition of LPS-induced neutrophilia at 10 to 1000 ug/kg, it administered as suspension with Penn-Century micro-sprayer aerosolizer dosed 1 hrs before LPS challenge and measured 5 hrs post dose; assay type: functional; details: inhaled or nasal; outline: as §1
[10] = test system: Rattus norvegicus; assay: Anti-inflammatory activity in Sprague-Dawley rat assessed as inhibition of LPS-induced neutrophilia at 100 ug/kg, it administered as suspension with Penn-Century micro-sprayer aerosolizer dosed 18 hrs before LPS challenge and measured 22 hrs post dose; assay type: functional; details: inhaled or nasal; outline: as §1
[11] = test system: Rattus norvegicus; assay: Anti-inflammatory activity in Sprague-Dawley rat assessed as inhibition of LPS-induced neutrophilia at 30 ug/kg, it administered as suspension with Penn-Century micro-sprayer aerosolizer dosed 18 hrs before LPS challenge and measured 22 hrs post dose; assay type: functional; details: inhaled or nasal; outline: as §1
[12] = test system: Rattus norvegicus; assay: Anti-inflammatory activity in Sprague-Dawley rat assessed as inhibition of LPS-induced neutrophilia at 300 ug/kg, it administered as suspension with Penn-Century micro-sprayer aerosolizer dosed 18 hrs before LPS challenge and measured 22 hrs post dose; assay type: functional; details: inhaled or nasal; outline: as §1
[13] = test system: Rattus norvegicus; assay: Anti-inflammatory activity in Sprague-Dawley rat assessed as inhibition of LPS-induced neutrophilia at 100 ug/kg, it administered as dry powder with lactose carrier through Penn-Century insufflator dosed 1 hrs before LPS challenge and measured 5 hrs post dose; assay type: functional
Outline: (§2)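 Compounds were micronized, comixed with lactose, and 5 mg of the mixture was insufflated intratracheally into isoflurane-anesthetized fasted male Sprague-Dawley rats (230–280 g). LPS aerosol (30 mL of a 1:100 PBS dilution of 100 mg/10 mL stock) was nebulized for 40 min at 1 or 18 h post-dose. BAL was taken 4 h later and neutrophils counted by flow cytometry. Controls: lactose alone, lactose+LPS, fluticasone (10% in lactose).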

[14] = test system: Rattus norvegicus; assay: Anti-inflammatory activity in Sprague-Dawley rat assessed as inhibition of LPS-induced neutrophilia at 10 to 1000 ug/kg, it administered as suspension with Penn-Century micro-sprayer aerosolizer dosed 18 hrs before LPS challenge and measured 22 hrs post dose; assay type: functional; details: inhaled or nasal; outline: as §1
[15] = Drug metabolism in human liver S9 fraction assessed as glucuronidation in presence of PAPS and UDPGA incubated for 20 mins; assay type: ADME, subcellular; details: read-out: Drug metabolism
[16] = test system: Rattus norvegicus; assay: Anti-inflammatory activity in Sprague-Dawley rat assessed as inhibition of LPS-induced neutrophilia at 2000 ug/kg, it administered as dry powder with lactose carrier through Penn-Century insufflator dosed 18 hrs before LPS challenge and measured 22 hrs post dose; assay type: functional; outline: as §2
[17] = Drug metabolism in human liver S9 fraction assessed as sulfonation in presence of PAPS and UDPGA incubated for 20 mins; assay type: ADME, subcellular; details: read-out: Drug metabolism
[18] = test system: Rattus norvegicus; assay: Anti-inflammatory activity in Sprague-Dawley rat assessed as inhibition of LPS-induced neutrophilia at 10 to 1000 ug/kg, it administered as dry powder with lactose carrier through Penn-Century insufflator dosed 1 hrs before LPS challenge and measured 5 hrs post dose; assay type: functional; outline: as §2
[19] = test system: Rattus norvegicus; assay: Anti-inflammatory activity in Sprague-Dawley rat assessed as inhibition of LPS-induced neutrophilia at 1000 ug/kg, it administered as suspension with Penn-Century micro-sprayer aerosolizer dosed 18 hrs before LPS challenge and measured 22 hrs post dose; assay type: functional; details: inhaled or nasal; outline: as §1
[20] = test system: Rattus norvegicus; assay: Anti-inflammatory activity in Sprague-Dawley rat assessed as inhibition of LPS-induced neutrophilia at 1000 ug/kg, it administered as dry powder with lactose carrier through Penn-Century insufflator dosed 18 hrs before LPS challenge and measured 22 hrs post dose; assay type: functional; outline: as §2
[21] = test system: Rattus norvegicus; assay: Anti-inflammatory activity in Sprague-Dawley rat assessed as inhibition of LPS-induced neutrophilia at 1000 ug/kg, it administered as suspension with Penn-Century micro-sprayer aerosolizer dosed 1 hrs before LPS challenge and measured 5 hrs post dose; assay type: functional; details: inhaled or nasal; outline: as §1
[22] = test system: Rattus norvegicus; assay: Anti-inflammatory activity in Sprague-Dawley rat assessed as inhibition of LPS-induced neutrophilia at 6000 ug/kg, it administered as dry powder with lactose carrier through Penn-Century insufflator dosed 18 hrs before LPS challenge and measured 22 hrs post dose; assay type: functional; outline: as §2

Adenosine receptor A2a, sequence (P29274 whole entry): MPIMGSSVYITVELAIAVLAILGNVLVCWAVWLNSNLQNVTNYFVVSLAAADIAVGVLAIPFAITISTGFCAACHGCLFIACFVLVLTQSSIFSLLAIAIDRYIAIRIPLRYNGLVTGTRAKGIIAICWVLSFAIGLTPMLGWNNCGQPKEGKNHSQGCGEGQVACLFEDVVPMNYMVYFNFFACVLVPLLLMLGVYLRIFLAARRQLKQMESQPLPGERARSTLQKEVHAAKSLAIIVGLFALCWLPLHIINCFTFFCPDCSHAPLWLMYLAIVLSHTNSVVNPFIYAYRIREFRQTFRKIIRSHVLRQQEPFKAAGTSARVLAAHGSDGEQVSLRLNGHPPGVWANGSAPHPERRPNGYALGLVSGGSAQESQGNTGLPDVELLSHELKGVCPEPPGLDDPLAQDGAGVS

Row | Structure (SMILES) | IC50 [1] | fold change (FC) [2] | IC50 [3] | IC50 [4] | inhibition in vivo at 0.1 mg/kg [5] | IC50 [6] | IC50 [8] | ED50 [9] | ED50 [18] | inhibition in vivo at 1 mg/kg [19] | also measured
1 | CCn1nc(-c2cccc(-c3cccc(C(=O)NCCN4CCCCC4)c3)c2)cc(NC(=O)Nc2c(Cl)cncc2Cl)c1=O | 22 nM | 1.1 | 0.43 nM | 81 nM | 66% | 6 nM | 169 nM | – | – | – | pKb [7]: 11.2
2 | CCNC(=O)c1cc(C(=O)NCCCN(C)C)cc(-c2cccc(-c3cc(NC(=O)Nc4c(Cl)cncc4Cl)c(=O)n(CC)n3)c2)c1 | > 1000 nM | – | 0.36 nM | – | – | 537 nM | 368 nM | 0.018 mg/kg | – | – | inhibition in vivo at 0.1 mg/kg [10]: 48%; inhibition in vivo at 0.03 mg/kg [11]: 58%; inhibition in vivo at 0.3 mg/kg [12]: 60%
3 | CCn1nc(-c2cccc(-c3ccc(CC(=O)NCCCCCCCN(C)CCO)cc3)c2)cc(NC(=O)Nc2c(Cl)cncc2Cl)c1=O | 86 nM | 1.9 | 0.57 nM | 323 nM | 69% | 61 nM | 94 nM | – | – | – | inhibition in vivo at 0.1 mg/kg [13]: 23%; ED50 [14]: 0.091 mg/kg
4 | CCn1nc(-c2cccc(-c3cccc(O)c3)c2)cc(NC(=O)Nc2c(Cl)cncc2Cl)c1=O | 168 nM | – | 0.7 nM | 95 nM | – | 87 nM | 172 nM | 0.416 mg/kg | 0.551 mg/kg | 0% | metabolised at 20 min [15]: 21%; inhibition in vivo at 2 mg/kg [16]: 7%; metabolised at 20 min [17]: 3%
5 | CCn1nc(-c2cccc(-c3ccc(C(=O)O)cc3)c2)cc(NC(=O)Nc2c(Cl)cncc2Cl)c1=O | – | – | 0.55 nM | 373 nM | 50% | – | – | – | 0.015 mg/kg | 25% | metabolised at 20 min [15]: 0%; inhibition in vivo at 1 mg/kg [20]: 8%; inhibition in vivo at 1 mg/kg [21]: 59%
6 | CCn1nc(-c2cccc(-c3cccc(C(=O)NCCN4CCOCC4)c3)c2)cc(NC(=O)Nc2c(Cl)cncc2Cl)c1=O | 33 nM | 1.1 | 0.07 nM | 59 nM | 52% | 15 nM | 145 nM | – | – | – | pKb [7]: 8.3
7 | O=C(Nc1c(Cl)cncc1Cl)c1ccc(OC(F)F)c(OCC2CC2)c1 [ROFLUMILAST] | > 1000 nM | – | 4 nM | 36 nM | – | > 1000 nM | > 1000 nM | 0.126 mg/kg | 0.204 mg/kg | 24% | ED50 [14]: > 1 mg/kg; inhibition in vivo at 6 mg/kg [22]: 37%; inhibition in vivo at 1 mg/kg [21]: 80%
